Experimental data published in ChEMBL document CHEMBL1124622, “Synthesis and antiviral activity of 3'-C-cyano-3'-deoxynucleosides” (J Med Chem, 1989).
Values after ≈ are worked out from the molar mass of the structure shown.

Key:
HeLa [1] = test: (§1) Minimum inhibitory concentration against polio virus 1 in HeLa cell cultures; type: functional; settings: Homo sapiens
In short: (§2)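 Confluent HeLa, Vero or primary rabbit kidney cell cultures in microtiter trays are inoculated with 100 CCID50 of virus. After 1 h adsorption, residual virus is removed and cells are incubated with varying compound concentrations. Cytopathogenicity is recorded once it is complete in untreated virus-infected controls. MIC is the concentration inhibiting virus-induced cytopathogenicity.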

Semliki Forest virus = test: Minimum inhibitory concentration against forest virus in Vero cell cultures; type: functional; in short: as §2
[2] = test system: Mammalian orthoreovirus 1; test: (§3) Minimum inhibitory concentration against reovirus in Vero cell cultures; type: functional; in short: as §2
Vero [3] = test: (§4) Minimum inhibitory concentration against parainfluenza 3 virus in Vero cell cultures; type: functional, Human respirovirus 3; settings: Chlorocebus sabaeus; in short: as §2
HeLa [4] = test: (§5) Minimum inhibitory concentration against Coxsackie virus B4 in HeLa cell cultures; type: functional; settings: Homo sapiens; in short: as §2
Oryctolagus cuniculus [5] = species on record: Oryctolagus cuniculus; test: (§6) Minimum cytotoxic concentration in primary rabbit kidney cell cultures; type: functional
Sindbis virus = test: Minimum inhibitory concentration against Sindbis virus in Vero cell cultures; type: functional; in short: as §2
[6] = test system: Vesicular stomatitis virus; test: (§7) Minimum inhibitory concentration against Vesicular stomatitis virus in primary rabbit kidney cell cultures; type: functional; in short: as §2
Vaccinia virus = test: (§8) Minimum inhibitory concentration against Vaccinia virus in primary rabbit kidney cell cultures; type: functional; settings: Orthopoxvirus vaccinia; in short: as §2
Vero [7] = test: (§9) Minimum cytotoxic concentration in Vero cell cultures; type: functional; settings: Chlorocebus sabaeus
HeLa [8] = test: (§10) Minimum cytotoxic concentration in HeLa cell cultures; type: functional; settings: Homo sapiens
HeLa [9] = test: (§11) Minimum inhibitory concentration against Vesicular stomatitis virus in HeLa cell cultures; type: functional; settings: Homo sapiens; in short: as §2
Coxsackievirus B4 [10] = test: (§12) Minimum inhibitory concentration against Coxsackie virus B4 in Vero cell cultures; type: functional; settings: Enterovirus B; in short: as §2
[11] = as §9; type: cell-based; settings: chlorocebus sabaeus, Vero cells
Oryctolagus cuniculus [12] = species on record: Oryctolagus cuniculus; test: Minimum inhibitory concentration against Herpes simplex virus 1(KOS) in primary rabbit kidney cell cultures; type: functional; in short: as §2
Oryctolagus cuniculus [13] = species on record: Oryctolagus cuniculus; test: as §7; type: functional; in short: as §2
Oryctolagus cuniculus [14] = species on record: Oryctolagus cuniculus; test: Minimum inhibitory concentration against Herpes simplex virus 2 (G) in primary rabbit kidney cell cultures; type: functional; in short: as §2
Oryctolagus cuniculus [15] = species on record: Oryctolagus cuniculus; test: as §8; type: functional; in short: as §2
[16] = as §10; type: cell-based; settings: human, HeLa cells
Human respirovirus 3 = test: as §4; type: functional; in short: as §2
Oryctolagus cuniculus [17] = species on record: Oryctolagus cuniculus; test: Minimum cytotoxic concentration in primary rabbit kidney cell cultures
Homo sapiens = species on record: Homo sapiens; test: Cytotoxic dose against uninfected human MT-4 cell; type: functional; settings: MT4, read-out: CD50 (the source's name)
In short: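 Cytotoxicity counterpart of the HIV assay: uninfected human MT-4 lymphocytes exposed to the compounds. CD50 is the dose that reduces viability of these uninfected cells by 50%.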

[18] = test system: Moloney murine sarcoma virus; test: In vitro effective dose against Moloney murine sarcoma virus induced transformation of C3H embryo fibroblast cells.; type: functional; settings: read-out: ED50 (the source's name)
In short: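 C3H mouse embryo cells are seeded at 20 000 cells/mL per well and grown 24 h. They are infected with 80 foci-forming units of Moloney MSV for 90 min, then given fresh medium with varying compound concentrations. Transformation is examined microscopically after 6-7 days. ED50 is the dose giving a 50% reduction in transformation.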

[19] = In vitro minimum cytotoxic concentration in C3H embryo fibroblast cells.; type: functional; settings: Mus musculus
In short: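 Minimal cytotoxic concentration in C3H mouse embryo cells, run in the same 48-well setup as the MSV transformation assay: the concentration producing microscopically visible alteration of cell morphology.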

[20] = as §6; type: cell-based, Oryctolagus cuniculus; settings: primary rabbit kidney cells
[21] = test system: Human immunodeficiency virus 1; test: Effective dose against HIV-1 induced cytopathogenicity in human MT-4 cell.; type: functional; settings: Human immunodeficiency virus 1, MT4; read-out: ED50 (the source's name)
In short: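 HIV (HTLV-III_B) is taken from the culture supernatant of a persistently infected HUT-78 line. Human MT-4 lymphocytes are infected and the assay scores inhibition of virus-induced cytopathogenicity. ED50 is the dose giving 50% protection of MT-4 cells against the viral cytopathic effect.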

Enterovirus C = test: as §1; type: functional; in short: as §2
Reovirus sp. = test: as §3; type: functional; in short: as §2
Coxsackievirus B4 [22] = test: as §5; type: functional; settings: Enterovirus B; in short: as §2
[23] = test system: Vesicular stomatitis virus; test: as §11; type: functional; in short: as §2
Coxsackievirus = test: as §12; type: functional; in short: as §2
[24] = inimum cytotoxic concentration in Vero cell cultures; type: cell-based; settings: chlorocebus sabaeus, Vero cells

Row | Compound | MIC (HeLa [1]) | MIC (Semliki Forest virus) | MIC [2] | MIC (HeLa [4]) | MIC (Sindbis virus) | MIC [6] | MIC (Vaccinia virus) | MIC (HeLa [9]) | MIC (Coxsackievirus B4 [10]) | MCC [11] | MCC [16] | MIC (Human respirovirus 3) | CC50 (Homo sapiens) | EC50 [18] | MCC [19] | MCC [20] | EC50 [21] | other results
1 | Nc1ncnc2c1ncn2C[C@H](O)CO [(S)-DHPA] | > 400 µg/mL | > 400 µg/mL | 7 µg/mL (≈ 33.5 µM) | 2 µg/mL (≈ 9.56 µM) | > 400 µg/mL | 20 µg/mL (≈ 95.6 µM) | 20 µg/mL (≈ 95.6 µM) | > 400 µg/mL | 100 µg/mL (≈ 478 µM) |  |  |  |  |  |  |  |  | MIC (Vero [3]): 150 µg/mL (≈ 717 µM); MCC (Oryctolagus cuniculus [5]): ≥ 400 µg/mL; MCC (Vero [7]): 400 µg/mL; MCC (HeLa [8]): > 400 µg/mL
2 | NC(=O)c1ncn([C@@H]2O[C@H](CO)[C@@H](O)[C@H]2O)n1 [RIBAVIRIN] | 70 µg/mL (≈ 287 µM) | 300 µg/mL (≈ 1230 µM) | 70 µg/mL (≈ 287 µM) | 70 µg/mL (≈ 287 µM) | 70 µg/mL (≈ 287 µM) |  |  | 20 µg/mL (≈ 81.9 µM) | 100 µg/mL (≈ 409 µM) | > 400 µg/mL | > 200 µg/mL | 40 µg/mL (≈ 164 µM) |  |  |  |  |  | MIC (Oryctolagus cuniculus [12]): > 400 µg/mL; MIC (Oryctolagus cuniculus [13]): 300 µg/mL (≈ 1230 µM); MIC (Oryctolagus cuniculus [14]): > 400 µg/mL; MIC (Oryctolagus cuniculus [15]): 10 µg/mL (≈ 40.9 µM); MCC (Oryctolagus cuniculus [17]): > 400 µg/mL
3 | CC(C)(C)[Si](C)(C)OC[C@H]1O[C@@H](n2ccc(=O)[nH]c2=O)[C@H](O[Si](C)(C)C(C)(C)C)[C@@H]1C#N | > 10 µg/mL | > 4 µg/mL | > 4 µg/mL | > 10 µg/mL | > 4 µg/mL | > 4 µg/mL | > 4 µg/mL | > 10 µg/mL | > 4 µg/mL | > 10 µg/mL | > 40 µg/mL | > 4 µg/mL | 6.6 µM | 5.6 µg/mL (≈ 11.6 µM) | > 8 µg/mL | > 10 µg/mL | 3.2 µM | 
4 | Nc1ncnc2c1ccn2[C@@H]1O[C@H](CO)[C@@H](O)[C@H]1O [TUBERCIDIN] | 0.4 µg/mL (≈ 1.5 µM) | > 0.1 µg/mL | > 0.1 µg/mL | 0.4 µg/mL (≈ 1.5 µM) | 0.2 µg/mL (≈ 0.751 µM) | 0.07 µg/mL (≈ 0.263 µM) | 0.1 µg/mL (≈ 0.376 µM) | 0.07 µg/mL (≈ 0.263 µM) | > 0.1 µg/mL | 0.4 µg/mL | > 0.4 µg/mL | > 0.1 µg/mL |  |  |  |  |  | MCC (Oryctolagus cuniculus [17]): > 0.4 µg/mL
5 | Cc1cn([C@H]2C[C@H](C#N)[C@@H](CO)O2)c(=O)[nH]c1=O | > 100 µg/mL | > 10 µg/mL | > 10 µg/mL | > 100 µg/mL | > 10 µg/mL | > 40 µg/mL | 20 µg/mL (≈ 79.6 µM) | > 100 µg/mL | > 10 µg/mL | > 10 µg/mL | 200 µg/mL | > 10 µg/mL | 30 µM | > 16 µg/mL | 80 µg/mL | 100 µg/mL | > 16 µM | 
6 | N#C[C@H]1[C@@H](O)[C@H](n2cnc3c(N)ncnc32)O[C@@H]1CO |  | 20 µg/mL (≈ 72.4 µM) |  |  | 10 µg/mL (≈ 36.2 µM) | > 400 µg/mL |  |  |  | 100 µg/mL | > 200 µg/mL | > 100 µg/mL | 3.8 µM | 8.5 µg/mL (≈ 30.8 µM) | > 40 µg/mL | > 400 µg/mL | > 1.6 µM | MIC (Enterovirus C): > 100 µg/mL; MIC (Reovirus sp.): > 40 µg/mL; MIC (Coxsackievirus B4 [22]): 200 µg/mL (≈ 724 µM); MIC [23]: > 100 µg/mL; MIC (Coxsackievirus): > 100 µg/mL
7 | CC(C)(C)[Si](C)(C)OC[C@H]1O[C@@H](n2cnc3c(N)ncnc32)[C@H](O[Si](C)(C)C(C)(C)C)[C@H]1C#N | > 40 µg/mL | > 40 µg/mL | > 10 µg/mL | > 40 µg/mL | 20 µg/mL (≈ 39.6 µM) | > 40 µg/mL | > 40 µg/mL | > 40 µg/mL | 20 µg/mL (≈ 39.6 µM) |  | > 100 µg/mL | > 10 µg/mL | 25 µM | 16 µg/mL (≈ 31.7 µM) | 80 µg/mL | > 100 µg/mL | > 16 µM | MCC [24]: > 40 µg/mL
8 | Cc1cn(C2OC(CO)C(C#N)C2O)c(=O)[nH]c1=O (stereo not given) | > 200 µg/mL | 300 µg/mL (≈ 1120 µM) | > 200 µg/mL | > 200 µg/mL | 150 µg/mL (≈ 561 µM) | > 200 µg/mL | 150 µg/mL (≈ 561 µM) | > 200 µg/mL | > 100 µg/mL | > 200 µg/mL | > 400 µg/mL | > 100 µg/mL | 232 µM | > 250 µg/mL | > 250 µg/mL | 400 µg/mL | > 250 µM | 
